Measured values reported in paper PMC6571994 (The Journal of General Physiology, 2019).
Entries after “also recorded” stand apart in the source; their conditions may differ. Where two headings read alike, the source gives them in different places. Values belong to the compound of their own block, whether it stands above or below them.

Experiments:
purified iNicSnFR3a [1] = assay: Fluorescence dose–response relations of purified iNicSnFR3a; type: biochemical; settings: for sensitivity of iNicSnFR3a and iNicSnFR3b to other α4β2 agonists: unpublished data; for ΔFmax/F0: excitation 485 nm, 3× PBS, 25°C
[2] = test system: iNicSnFR3a_PM expressed in HeLa cells; assay: Time-resolved fluorescence, iNicSnFR3a_PM in transfected HeLa cells; type: cell-based, human; settings: Fig. 5 E; normalized to nicotine (100 µM)
[3] = test system: T. sp X513 OpuBC homologue; assay: Isothermal titration calorimetry with purified PBPs; type: binding, Thermoanaerobacter sp X513
[4] = test system: iNicSnFR3a_ER expressed in HeLa cells; assay: Time-resolved fluorescence, iNicSnFR3a_ER in transfected HeLa cells; type: cell-based, human; settings: Fig. 5 E; normalized to nicotine (100 µM)
iNicSnFR3a = assay: Stopped-flow kinetics of ligand binding to iNicSnFR3a
[5] = cited from earlier work; for pKa: no reference printed; for logD7.4: ref Smith et al., 2012
[6] = test system: _ER constructs in HeLa cells and hippocampal neurons; settings: applied [nicotine] ≤ 5 µM; mean ± SEM, n = 8 cells
[7] = test system: iNiSnFR3a_Y357A_PM in HeLa cells; settings: concentrations ≤300 µM
iNicSnFR1 = settings: read-out: apparent nicotine EC50
[8] = test system: _PM constructs in HeLa cells and hippocampal neurons; settings: applied [nicotine] ≤ 5 µM; mean ± SEM, n = 8 cells
[9] = test system: iNicSnFR3a_ER in human dopaminergic neurons
[10] = test system: iNicSnFR3 biosensors targeted to the ER; type: cell-based
[11] = test system: AAV_iNicSnFR3b_ER in cultured mouse hippocampal neurons
purified iNicSnFR3a [12] = assay: Isothermal titration calorimetry with purified iNicSnFR3a; type: binding; settings: PBS, 25°C
How it was run: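 Calorimetric titration: 100 µM protein in the cell titrated with 1 mM test ligand in PBS at 25°C. Binding isotherm yields equilibrium dissociation constant and stoichiometry (moles ligand per mole protein).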

[13] = cited from earlier work
[14] = test system: AAV2/1.syn1.iNicSnFR3b_ER in cultured hippocampal neurons; assay: Time-resolved fluorescence, iNicSnFR3b_ER in cultured hippocampal neurons; type: cell-based, mouse; settings: compared with nicotine responses and with varenicline responses on the PM
[15] = test system: iNicSnFR3a and iNicSnFR3b in HeLa cells and neurons; type: cell-based
α7 nAChRs = settings: cited from earlier work
α4β2 nAChRs [16] = settings: cited from earlier work
α4β2 nAChRs [17] = settings: ref Turner et al., 2011; Marks et al., 2015; Govind et al., 2017; cited from earlier work
[18] = ref Coe et al., 2005, Mihalak et al., 2006

Structure (SMILES): c1cncc(OC[C@@H]2CCN2)c1 [A-85380]
- sensitivity of iNicSnFR3a and iNicSnFR3b to other α4β2 agonists (purified iNicSnFR3a [1]): less sensitive

- binding to the purified protein [3]: bind to this protein
Structure (SMILES): CC(=O)OCC[N+](C)(C)C [ACh, acetylcholine]
- fluorescence increases [2]: comparable fluorescence increases
- fluorescence increases [4]: only nicotine evoked fluorescence increases

- binding to the purified protein [3]: bind to this protein
Structure (SMILES): C[N+](C)(C)CC(=O)O [betaine]

- EC50 for choline relative to nicotine (purified iNicSnFR3a [1]; Fig. 2 C): more than fourfold greater
- binding to the purified protein [3]: bind to this protein
Structure (SMILES): C[N+](C)(C)CCO [choline]

Structure (SMILES): CN1C(=O)CC[C@H]1c1cccnc1 [cotinine]
- ΔF (purified iNicSnFR3a [1]; Fig. 2 C): near-zero ΔF values

Structure (SMILES): O=c1cccc2n1C[C@@H]1CNC[C@H]2C1 [cytisine]
- sensitivity of iNicSnFR3a and iNicSnFR3b to other α4β2 agonists (purified iNicSnFR3a [1]): less sensitive

Structure (SMILES): c1cnc2c(c1)O[C@H]1CCN3CC[C@@]1(C2)C3 [dianicline]
- sensitivity of iNicSnFR3a and iNicSnFR3b to other α4β2 agonists (purified iNicSnFR3a [1]): less sensitive

Structure (SMILES): CN1CCC[C@H]1c1cccnc1 [nicotine, (—)–Nicotine]
- koff-ext (extrapolation to zero [nicotine]) (iNicSnFR3a; 25°C, PBS): 2.0 s⁻¹
- Kd (iNicSnFR3a; read-out: equilibrium-binding constant Kd = koff/kon, stopped-flow): 29 µM
- fluorescence increases [2]: comparable fluorescence increases
- pKa [5]: 7.5–8
- pKa ([5]; listed as Nicotine): 7.5–8.1
- logD7.4 [5]: −0.04
- decrease in EC50 as the pH is increased from 6.0 to 9.0 (purified iNicSnFR3a [1]; Fig. 3 I): ~20 fold
- EC50 for nicotine relative to EC50 for N’MeNic (purified iNicSnFR3a [1]; pH 6.0 to 9.0, Fig. 3 I): 1.25- to 2 fold
- ΔFmax/F0 (purified iNicSnFR3a [1]; pH 7.5): 14.5
- ΔFmax/F0 (purified iNicSnFR3a [1]; pH 9.0): 3.5
- fluorescence increases [4]: only nicotine evoked fluorescence increases
- [ΔF/F0]/[nicotine] [6]: 0.075 ± 0.019 µM⁻¹
- nicotine-induced ΔF [7]: no detectable nicotine-induced ΔF
- EC50 (iNicSnFR1): 250 µM
- [ΔF/F0]/[nicotine] [8]: 0.063 ± 0.13 µM⁻¹
- maximum ΔF/F0 [9]: 3–4
- slope [ΔF/F0]/[nicotine] ([9]; [nicotine] ≤ 5 µM, Fig. 6 F inset): 0.087 µM⁻¹
- EC50 ([9]; read-out: [nicotine] giving half-ΔFmax/F0): ~20 µM
- [nicotine] in the ER versus the extracellular value [10]: within twofold; also recorded: less than twofold
- time for nicotine to leave the ER after removal from the extracellular solution [10]: ≤ 10 s
- diffusion constant [11]: ~1 µm^2/ms
- time scale of complete response ([11]; cell in ROI 3, ∼150 µm from the pipette tip): ~10 s
- time of fluorescence increase ([11]; cell within 10 µm of the pipette tip): < 1 s
- Kd (purified iNicSnFR3a [12]): 10 ± 2.5 µM
- half-time of metabolism ([13]; in humans, ref Benowitz et al., 1991): ~20 min
- peak [nicotine] in the plasma and brain of a smoker ([13]; ref Benowitz et al., 1991, Rollema et al., 2010): ~1 µM

Structure (SMILES): c1cnc2cc3c(cc2n1)[C@@H]1CNC[C@H]3C1 [varenicline]
- inferred Kd relative to nicotine (iNicSnFR3a; stopped-flow): approximately threefold less
- growth and decay phases of the ER varenicline-induced fluorescence [14]: clearly slower
- EC50 [15]: 1 to 4 µM
- pKa [5]: 9.5–10
- logD7.4 [5]: −1.27
- agonist character for iNicSnFR3 fluorescence (purified iNicSnFR3a [1]): highly potent full agonist
- varenicline EC50 relative to nicotine (purified iNicSnFR3a [1]; purified iNicSnFR3a): approximately sixfold less
- agonist type (α7 nAChRs; no reference printed): full agonist
- potency relative to ACh (α7 nAChRs; [18]): more potent than ACh
- agonist type (α4β2 nAChRs [16]; no reference printed): partial agonist
- potency relative to ACh (α4β2 nAChRs [16]; [18]): more potent than ACh
- time for varenicline to leave the ER after leaving the external solution ([10]; clinically relevant sub-µM concentrations): at most 60 s
- Kd (purified iNicSnFR3a [12]): 3.5 µM
- half-life ([13]; human plasma, ref Faessel et al., 2006): ~24 h
- effect of exposure on α4β2 nAChRs (α4β2 nAChRs [17]): up-regulates
